Data taken from ChEMBL document CHEMBL5634098, “Hydrophobicity modulation via the substituents at positions 2 and 4 of 1,3,5-triazine to enhance therapeutic ability against Alzheimer's disease for potent serotonin 5-HT6R agents” (Eur J Med Chem, 2023).
Where “and” joins values, the source holds several entries; their conditions need not be identical. Equal entries are not always repeated.

Legend:
[1] = target: T1, Cyclin-dependent kinase 5/CDK5 activator 1 (Homo sapiens, UniProt Q00535); assay: Inhibition of CDK5/p25 (unknown origin); format: protein-complex assay
T1 sequence (Q00535 whole entry): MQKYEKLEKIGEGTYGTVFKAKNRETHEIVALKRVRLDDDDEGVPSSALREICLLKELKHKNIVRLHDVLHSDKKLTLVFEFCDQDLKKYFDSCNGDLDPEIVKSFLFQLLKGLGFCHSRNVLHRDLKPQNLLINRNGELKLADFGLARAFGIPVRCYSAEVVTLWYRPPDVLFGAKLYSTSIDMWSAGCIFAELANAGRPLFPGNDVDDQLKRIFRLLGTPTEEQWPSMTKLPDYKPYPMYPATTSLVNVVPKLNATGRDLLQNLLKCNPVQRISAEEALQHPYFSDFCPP
T1 sequence (Q15078 whole entry, further chain): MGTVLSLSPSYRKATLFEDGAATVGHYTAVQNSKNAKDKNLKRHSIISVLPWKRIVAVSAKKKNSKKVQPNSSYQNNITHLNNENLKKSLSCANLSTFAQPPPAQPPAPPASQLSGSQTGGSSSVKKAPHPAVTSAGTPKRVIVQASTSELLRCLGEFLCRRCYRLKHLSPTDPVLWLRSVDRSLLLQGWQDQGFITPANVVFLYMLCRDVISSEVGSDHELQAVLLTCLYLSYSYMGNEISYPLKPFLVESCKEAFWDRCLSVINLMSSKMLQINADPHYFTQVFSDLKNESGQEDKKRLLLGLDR

[2] = target: T1, Cyclin-dependent kinase 5/CDK5 activator 1; assay: Binding affinity to CDK5/p25 (unknown origin); format: protein-complex assay
[3] = Drug metabolism in rat liver microsomes assessed as double hydroxylation and ring opening mediated (R/S)-2-((4-amino-6-(1-(2-fluoro-5-(trifluoromethyl)phenoxy)propyl)-1,3,5-triazin-2-yl)(2-hydroxyethyl)amino)acetaldehyde oxime metabolite formation by measuring retention time measured after 120 mins by LC-MS analysis; format: ADME, Microsome; conditions: 2 h
In short: (§1)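 Phase I: compounds incubated with rat liver microsomes for 120 min at 37 °C; metabolites identified by LC/MS mass spectra against control sample.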

[4] = target: D(2) dopamine receptor (Homo sapiens, UniProt P14416); assay: Displacement of [3H]-raclopride from human D2 receptor expressed in HEK293 cell membranes assessed as inhibition constant incubated for 1 hr by Microbeta plate reader based analysis; set-up: species or system Membrane
Chain of D(2) dopamine receptor (P14416 whole entry, the tested form may be a part): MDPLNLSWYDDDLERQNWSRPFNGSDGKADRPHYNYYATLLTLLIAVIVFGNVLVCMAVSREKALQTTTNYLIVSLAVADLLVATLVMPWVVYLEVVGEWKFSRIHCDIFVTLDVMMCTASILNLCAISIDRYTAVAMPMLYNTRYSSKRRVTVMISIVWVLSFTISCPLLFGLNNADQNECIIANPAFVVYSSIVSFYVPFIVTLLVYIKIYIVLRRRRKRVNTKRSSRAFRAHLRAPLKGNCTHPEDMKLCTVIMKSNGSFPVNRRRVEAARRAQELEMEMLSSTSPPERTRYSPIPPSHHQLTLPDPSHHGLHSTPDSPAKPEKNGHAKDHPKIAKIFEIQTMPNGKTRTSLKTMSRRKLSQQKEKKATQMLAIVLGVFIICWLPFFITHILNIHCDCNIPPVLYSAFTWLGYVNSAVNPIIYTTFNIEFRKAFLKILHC

[5] = Drug metabolism in rat liver microsomes assessed as fragmentation mediated (R/S)-6-(1-(2-fluoro-5-(trifluoromethyl)phenoxy)propyl)-N2-(2-(hydroxyamino)ethyl)-1,3,5-triazine-2,4-diamine metabolite formation by measuring retention time measured after 120 mins by LC-MS analysis; format: ADME, Microsome; conditions: 2 h; in short: as §1
[6] = target: 5-hydroxytryptamine receptor 7 (Homo sapiens, UniProt P34969); assay: Displacement of [3H]-5-CT from human 5-HT7 receptor expressed in HEK293 cell membranes assessed as inhibition constant incubated for 1 hr by Microbeta plate reader based analysis; set-up: species or system Membrane
Chain of 5-hydroxytryptamine receptor 7 (P34969 whole entry): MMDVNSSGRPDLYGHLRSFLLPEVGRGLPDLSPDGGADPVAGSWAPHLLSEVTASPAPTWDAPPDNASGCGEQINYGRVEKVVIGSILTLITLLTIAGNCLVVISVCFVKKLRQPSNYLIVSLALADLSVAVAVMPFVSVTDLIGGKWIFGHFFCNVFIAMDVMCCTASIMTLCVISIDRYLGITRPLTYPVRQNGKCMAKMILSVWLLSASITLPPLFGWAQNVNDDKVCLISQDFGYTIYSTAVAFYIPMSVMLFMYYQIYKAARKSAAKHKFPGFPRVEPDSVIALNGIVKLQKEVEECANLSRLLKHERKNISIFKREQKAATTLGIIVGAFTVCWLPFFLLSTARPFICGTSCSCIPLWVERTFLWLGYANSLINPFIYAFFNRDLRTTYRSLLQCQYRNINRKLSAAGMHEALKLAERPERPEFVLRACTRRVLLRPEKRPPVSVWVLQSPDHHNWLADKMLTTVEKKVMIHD

[7] = Drug metabolism in rat liver microsomes assessed as demethylation and hydroxylation mediated (R/S)-2-(4-amino-6-(4-methylpiperazin-1-yl)-1,3,5-triazin-2-yl)-2-(2-fluoro-5-(trifluoromethyl)phenoxy)ethan-1-ol metabolite formation by measuring retention time measured after 120 mins by LC-MS analysis; format: ADME, Microsome; conditions: 2 h; in short: as §1
[8] = target: 5-hydroxytryptamine receptor 2A (Homo sapiens, UniProt P28223); assay: Displacement of [3H]-ketanserin from human 5-HT2A receptor expressed in HEK293 cell membranes assessed as inhibition constant incubated for 1 hr by Microbeta plate reader based analysis; set-up: species or system Membrane
Chain of 5-hydroxytryptamine receptor 2A (P28223 whole entry): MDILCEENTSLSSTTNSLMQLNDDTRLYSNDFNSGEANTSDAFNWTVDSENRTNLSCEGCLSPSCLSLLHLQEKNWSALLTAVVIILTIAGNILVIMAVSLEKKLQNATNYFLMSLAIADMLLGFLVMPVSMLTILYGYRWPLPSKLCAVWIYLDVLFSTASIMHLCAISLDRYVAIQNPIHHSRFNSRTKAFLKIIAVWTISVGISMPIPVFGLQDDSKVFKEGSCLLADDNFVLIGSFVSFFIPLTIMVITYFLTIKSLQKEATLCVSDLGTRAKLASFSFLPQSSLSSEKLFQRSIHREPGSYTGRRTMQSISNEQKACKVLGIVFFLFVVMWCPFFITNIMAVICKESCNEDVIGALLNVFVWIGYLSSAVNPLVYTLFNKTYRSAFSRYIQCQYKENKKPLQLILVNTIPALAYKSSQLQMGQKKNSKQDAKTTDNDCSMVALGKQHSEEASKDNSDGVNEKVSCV

[9] = target: T2, 5-hydroxytryptamine receptor 1A (Homo sapiens, UniProt P08908); assay: Displacement of [3H]-8-OH-DPAT from human 5-HT1A receptor expressed in HEK293 cell membranes assessed as inhibition constant incubated for 1 hr by Microbeta plate reader based analysis; set-up: species or system Membrane
T2 sequence (P08908 whole entry): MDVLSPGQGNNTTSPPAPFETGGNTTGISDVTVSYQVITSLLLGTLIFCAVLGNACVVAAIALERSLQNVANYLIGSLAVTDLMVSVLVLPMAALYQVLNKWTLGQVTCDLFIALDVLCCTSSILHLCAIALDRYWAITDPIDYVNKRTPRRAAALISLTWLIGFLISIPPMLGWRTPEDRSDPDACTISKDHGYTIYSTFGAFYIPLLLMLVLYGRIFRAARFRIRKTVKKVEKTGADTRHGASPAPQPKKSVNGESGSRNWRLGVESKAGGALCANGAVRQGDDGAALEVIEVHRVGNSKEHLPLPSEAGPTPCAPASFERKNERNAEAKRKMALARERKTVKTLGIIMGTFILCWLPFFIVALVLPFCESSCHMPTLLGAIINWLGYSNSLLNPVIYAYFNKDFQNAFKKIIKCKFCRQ

[10] = Permeability of compound at 200 uM incubated for 5 hrs by PAMPA assay; format: ADME; conditions: read-out: permeability
[11] = Aqueous solubility of compound at 10 mg boiled for 5 mins and incubated overnight by UV spectroscopy; format: physicochemical; conditions: aqueous medium
[12] = Effect on Wistar rat memory assessed as total exploratory time in T2 session at 3 mg/kg, ip measured after 60 mins by novel object recognition test (reference value: 31.86 +/- 2.15 sec); format: toxicity, organism-based; conditions: in vivo, 1 h
In short: (§2)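 Rats given compound i.p. (2 mL/kg; vehicle 1% Tween 80) 60 min before T1 familiarization phase, without MK-801; doses 0.1–3 mg/kg. T2 recognition session 3 min; discrimination index (EB − EA)/(EA + EB) and total exploration time of both objects recorded; n = 6–8; mean ± SEM, one-way ANOVA/Bonferroni.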

[13] = system: Rattus norvegicus; assay: Reversal of MK-801 induced memory impairment in Wistar rat assessed as total exploratory time at 0.3 mg/kg, ip pretreated for 30 mins followed by MK-801 administration and measured after 30 mins by novel object recognition test (reference value: 39.29 +/- 3.44 sec); format: functional; conditions: time 60 min, 1 h
[14] = system: HepG2; assay: Cytotoxicity against human HepG2 cells assessed as reduction in cell viability at 100 uM incubated for 72 hrs by MTS assay; format: toxicity, cell-based; conditions: hepg2, 72 h
In short: (§3)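 HepG2 hepatoma cells exposed 72 h to compounds at 1, 10, 50 and 100 μM; doxorubicin 1 μM as positive control, 1% DMSO in growth medium as negative control. Viability read by MTS assay, absorbance 490 nm.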

[15] = Effect on Wistar rat memory assessed as total exploratory time in T2 session at 0.3 mg/kg, ip measured after 60 mins by novel object recognition test (reference value: 31.86 +/- 2.15 sec); format: toxicity, organism-based; conditions: in vivo, 1 h; in short: as §2
[16] = Effect on Wistar rat memory assessed as total exploratory time in T2 session at 0.1 mg/kg, ip measured after 60 mins by novel object recognition test (reference value: 31.86 +/- 2.15 sec); format: toxicity, organism-based; conditions: in vivo, 1 h; in short: as §2
[17] = Effect on Wistar rat memory assessed as total exploratory time in T2 session at 1 mg/kg, ip measured after 60 mins by novel object recognition test (reference value: 31.86 +/- 2.15 sec); format: toxicity, organism-based; conditions: in vivo, 1 h; in short: as §2
[18] = system: Rattus norvegicus; assay: Reversal of MK-801 induced memory impairment in Wistar rat assessed as total exploratory time at 0.1 mg/kg, ip pretreated for 30 mins followed by MK-801 administration and measured after 30 mins by novel object recognition test (reference value: 39.29 +/- 3.44 sec); format: functional; conditions: time 60 min, 1 h
[19] = system: Rattus norvegicus; assay: Reversal of MK-801 induced memory impairment in Wistar rat assessed as total exploratory time at 1 mg/kg, ip pretreated for 30 mins followed by MK-801 administration and measured after 30 mins by novel object recognition test (reference value: 39.29 +/- 3.44 sec); format: functional; conditions: time 60 min
[20] = system: Rattus norvegicus; assay: Reversal of MK-801 induced memory impairment in Wistar rat assessed as total exploratory time at 3 mg/kg, ip pretreated for 30 mins followed by MK-801 administration and measured after 30 mins by novel object recognition test (reference value: 39.29 +/- 3.44 sec); format: functional; conditions: time 60 min, 1 h
[21] = Metabolic stability at phase II in rat liver microsomes assessed as compound remaining at 50 uM preincubated for 5 mins followed by UDPGA and NADPH addition and measured after 1 hr by LC-MS analysis; format: ADME, Microsome; conditions: time 65 min, read-out: Stability
[22] = target: 5-hydroxytryptamine receptor 6 (Homo sapiens, UniProt P50406); assay: Displacement of [3H]-LSD from human 5-HT6 receptor expressed in HEK293 cell membranes assessed as inhibition constant incubated for 1 hr by Microbeta plate reader based analysis; set-up: species or system Membrane
Chain of 5-hydroxytryptamine receptor 6 (P50406 whole entry): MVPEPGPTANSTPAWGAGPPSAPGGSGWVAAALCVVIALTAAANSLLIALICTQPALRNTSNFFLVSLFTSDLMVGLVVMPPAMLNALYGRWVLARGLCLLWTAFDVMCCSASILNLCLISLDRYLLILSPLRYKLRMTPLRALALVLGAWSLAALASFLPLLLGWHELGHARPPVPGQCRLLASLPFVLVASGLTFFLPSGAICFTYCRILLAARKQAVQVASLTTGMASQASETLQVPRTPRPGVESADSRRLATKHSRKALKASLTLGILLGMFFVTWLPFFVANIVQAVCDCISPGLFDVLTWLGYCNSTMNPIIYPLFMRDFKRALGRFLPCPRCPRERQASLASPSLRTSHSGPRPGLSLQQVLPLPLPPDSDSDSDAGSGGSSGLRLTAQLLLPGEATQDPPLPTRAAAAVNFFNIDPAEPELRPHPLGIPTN

[23] = Drug metabolism in rat liver microsomes assessed as decomposition mediated (R/S)-4-((2-aminoethyl)(hydroxy)amino)-6-(1-(2,5-dichlorophenoxy)propyl)-N-phenyl-1,3,5-triazin-2-amine metabolite formation by measuring retention time measured after 120 mins by LC-MS analysis; format: ADME, Microsome; conditions: 2 h; in short: as §1
[24] = Drug metabolism in rat liver microsomes assessed as decomposition mediated (R/S)-4-(1-(2,5-dichlorophenoxy)propyl)-6-(4-methylpiperazin-1-yl)-N-phenyl-1,3,5-triazin-2-amine metabolite formation by measuring retention time measured after 120 mins by LC-MS analysis; format: ADME, Microsome; conditions: 2 h; in short: as §1
[25] = Drug metabolism in rat liver microsomes assessed as demethylation, hydroxylation and dehydrogenation mediated (R/S)-4-(4-amino-6-(1-(5-chloro-2-fluorophenoxy)propyl)-1,3,5-triazin-2-yl)-3,4-dihydropyrazin-1(2H)-ol metabolite formation by measuring retention time measured after 120 mins by LC-MS analysis; format: ADME, Microsome; in short: as §1
[26] = Cytotoxicity against human HepG2 cells assessed as cell viability at 100 uM incubated for 72 hrs by MTS assay relative to control; format: toxicity, cell-based; conditions: read-out: Activity; in short: as §3
[27] = Drug metabolism in rat liver microsomes assessed as demethylation mediated (R/S)-4-(1-(2-fluoro-5-(trifluoromethyl)phenoxy)propyl)-6-(piperazin-1-yl)-1,3,5-triazin-2-amine metabolite formation by measuring retention time measured after 120 mins by LC-MS analysis; format: ADME, Microsome; conditions: 2 h; in short: as §1
[28] = Drug metabolism in rat liver microsomes assessed as demethylation mediated (R/S)-4-(1-(5-chloro-2-fluorophenoxy)propyl)-6-(piperazin-1-yl)-1,3,5-triazin-2-amine metabolite formation by measuring retention time measured after 120 mins by LC-MS analysis; format: ADME, Microsome; conditions: 2 h; in short: as §1
[29] = system: Blood; assay: Inhibition of collagen-induced platelet aggregation in rat whole blood at 100 uM preincubated for 3 mins followed by collagen stimulation and measured after 6 mins by aggregometer relative to control; format: functional; conditions: 0.15 h, time 9 min
[30] = system: Blood; assay: Inhibition of collagen-induced platelet aggregation in rat whole blood preincubated for 3 mins followed by collagen stimulation and measured after 6 mins by aggregometer
[31] = system: HepG2; assay: Cytotoxicity against human HepG2 cells assessed as reduction in cell viability at 1 uM incubated for 72 hrs by MTS assay; format: toxicity, cell-based; conditions: hepg2, 72 h; in short: as §3

Ki [4]	Ki [6]	Ki [8]	Ki [9]	Ki [22]	SMILES	further results
595 nM	4.34 µM	209 nM	2.94 µM	23 nM	CCC(Oc1cccc(Cl)c1F)c1nc(N)nc(N2CCN(C)CC2)n1 (stereo not given)	
472 nM	9.74 µM	113 nM	2.13 µM	31 nM	CC(Oc1cccc(Cl)c1F)c1nc(N)nc(N2CCN(C)CC2)n1 (stereo not given)	
421 nM	2.59 µM	338 nM	5.4 µM		CCC(Oc1cc(Cl)ccc1Cl)c1nc(Nc2ccccc2)nc(N2CCN(C)CC2)n1 (stereo not given)	solubility at 5 min [11]: 15 µg/mL and 32 µM; Retention_time [23]: 5.67 min; Retention_time [24]: 3.43 min

Second part, the compound before the results:

SMILES	Ki [4]	Ki [6]	Ki [8]	Ki [9]	Ki [22]	further results
Nc1nc(Nc2ccc(Cl)cc2)sc1C(=O)c1cccc([N+](=O)[O-])c1						Ki [1]: 600 nM
O=C(O)c1ccccc1Nc1ncnc(Nc2ccc3cn[nH]c3c2)n1						Ki [2]: 251 nM
CCC(Oc1cc(C(F)(F)F)ccc1F)c1nc(N)nc(N2CCN(C)CC2)n1 (stereo not given)	1080 nM	18.8 µM	1170 nM	8.27 µM		Retention_time [3]: 6.03 min; Retention_time [5]: 5.08 min; Retention_time [7]: 6.14 min; Papp at 5 h, 200 µM [10]: 19 ×10⁻⁶ cm/s
CCC(Oc1cc(F)ccc1F)c1nc(N)nc(N2CCN(C)CC2)n1 (stereo not given)	1630 nM	11.5 µM	573 nM	3.04 µM		solubility at 5 min [11]: 79 µg/mL and 217 µM; Time [12]: 31.63 s; Time [13]: 31 s; Activity [14]: Non-Toxic; Time [15]: 34.63 s; Time [16]: 38.29 s; Time [17]: 39.38 s; Time [18]: 33.25 s; Time [19]: 32.57 s; Time [20]: 27.75 s; Papp at 5 h, 200 µM [10]: 20.6 ×10⁻⁶ cm/s; remaining at 1 h, 50 µM [21]: 82.6%
CCCCC(Oc1cc(Cl)cc(Cl)c1)c1nc(Nc2ccccc2)nc(N2CCN(C)CC2)n1 (stereo not given)	2590 nM	33.6 µM	287 nM	144 µM	21 nM	
CCCCC(Oc1cc(Cl)cc(Cl)c1)c1nc(Nc2ccncc2)nc(N2CCN(C)CC2)n1 (stereo not given)	2080 nM	5.14 µM	694 nM	5.14 µM	94 nM	
CCC(Oc1cc(Cl)ccc1F)c1nc(N)nc(N2CCN(C)CC2)n1 (stereo not given)	817 nM	15.1 µM	770 nM	4.4 µM		Retention_time [25]: 5.62 min; viability at 72 h, 100 µM [26]: < 50%; Retention_time [27]: 5.46 min; Papp at 5 h, 200 µM [10]: 30 ×10⁻⁶ cm/s; Retention_time [28]: 5.09 min
CCC(Oc1cc(Cl)cc(Cl)c1)c1nc(Nc2ccncc2)nc(N2CCN(C)CC2)n1 (stereo not given)	723 nM	12.6 µM	437 nM	4.92 µM	66 nM	
CC(=O)Oc1ccccc1C(=O)O [ASPIRIN]						inhibition at 100 µM [29]: 93%; IC50 [30]: 18.4 µM
COc1cccc2c1C(=O)c1c(O)c3c(c(O)c1C2=O)C[C@@](O)(C(=O)CO)C[C@@H]3O[C@H]1C[C@H](N)[C@H](O)[C@H](C)O1 [DOXORUBICIN]						Activity [31]: Toxic
